Measured values taken from ChEMBL document CHEMBL4840314, “Optimization of peptide-based inhibitors targeting the HtrA serine protease in Chlamydia: Design, synthesis and biological evaluation of pyridone-based and N-Capping group-modified analogues” (Eur J Med Chem, 2021).
Activity calls are given as the source filed them. The rule behind the calls is not given here.

Experiments:
Chlamydia pecorum [1] = assay: Antibacterial activity against Chlamydia pecorum G (MC/MarsBar;CpG) infected in McCoy B cells assessed as reduction in bacterial titer at 50 to 100 uM measured after 44 hrs; type: functional, organism-based; details: VR629 G (MC/MarsBar;CpG), dose 50-100 µM
Procedure, shortened: (§1)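 C. trachomatis D was grown in HEp-2 cells and C. pecorum G in McCoy B cells, in high-glucose DMEM with 10% heat-inactivated FCS, 4 mM alanyl-glutamine, streptomycin and gentamicin. Cells were seeded at 20,000/well 24 h before infection, at MOI 12 (CtD) or MOI 4 (CpG). Infection was synchronised by centrifugation at 500×g, 28 °C, 30 min. Dose series added 16 h PI, with 1% DMSO and media controls. Read-out was IFU/mL; n=3.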

Chlamydia pecorum [2] = assay: Antibacterial activity against Chlamydia pecorum G (MC/MarsBar;CpG) infected in McCoy B cells assessed as log reduction in infectivity unit at 25 uM measured after 44 hrs; type: functional, organism-based; details: VR629 G (MC/MarsBar;CpG); procedure, shortened: as §1
HEp-2 [3] = assay: Cytotoxicity against human HEp-2 cells assessed as reduction in MTS absorbance at 100 uM by MTS assay; type: cell-based; set-up: scale not given: the % may be the effect or the level left; details: hep-2, 100 µM
Procedure, shortened: (§2)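 HEp-2 cells were seeded at 5000/well and treated 24 h later with compound (two doses) alongside 1% DMSO and media controls, in triplicate. After 24 h treatment, medium was replaced with fresh supplemented DMEM. MTS/PMS was added for 4 h and absorbance read at 490 nm. Results are expressed as % MTS reduction relative to 1% DMSO-treated cells.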

Chlamydia trachomatis [4] = assay: Antibacterial activity against Chlamydia trachomatis D (D/UW-3/Cx; CtD) infected in HEp-2 cells assessed as log reduction in infectivity unit at 25 uM measured after 44 hrs; type: functional; procedure, shortened: as §1
Chlamydia trachomatis [5] = assay: Antibacterial activity against Chlamydia trachomatis D (D/UW-3/Cx; CtD) infected in HEp-2 cells assessed as reduction in bacterial titer at 50 to 100 uM measured after 44 hrs; type: functional, organism-based; details: dose 50-100 µM; procedure, shortened: as §1
HEp-2 [6] = assay: Cytotoxicity against human HEp-2 cells assessed as decrease in cell integrity at 25 uM by LDH assay; type: cell-based; set-up: scale not given: the % may be the effect or the level left; details: hep-2, 25 µM
Procedure, shortened: (§3)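 HEp-2 cells were seeded at 5000/well and treated 24 h later at two doses, with 1% DMSO and media-only controls, in triplicate, for 8 h. Maximum-release wells were lysed with 0.8% Triton X-100 45 min before supernatant collection. Supernatant was incubated with CytoTox reagent for 30 min, then stop solution, and read at A490. Extracellular LDH is given as % of maximum release.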

Escherichia coli = assay: Antibacterial activity against Escherichia coli assessed as growth inhibition at 50 uM; type: functional, organism-based
Procedure, shortened: (§4)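 Broth microdilution MIC in cation-adjusted Mueller Hinton broth. Compound was 2-fold serially diluted from 32 µg/mL (approx. 50 µM) to 0.015 µg/mL. The inoculum was about 5×10⁵ CFU/mL from overnight cultures. Plates were incubated at 37 °C with shaking for 24 h. MIC was the lowest concentration without growth; technical triplicate.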

[7] = target: T1, Probable periplasmic serine endoprotease DegP-like (Chlamydia trachomatis, UniProt P18584); assay: Inhibition of recombinant ctHtrA serine protease using MeOCoum-ENLHLPLPI1F-D as substrate pretreated for 10 min followed by substrate addition and measured after 30 minutes
T1 sequence (P18584 whole entry): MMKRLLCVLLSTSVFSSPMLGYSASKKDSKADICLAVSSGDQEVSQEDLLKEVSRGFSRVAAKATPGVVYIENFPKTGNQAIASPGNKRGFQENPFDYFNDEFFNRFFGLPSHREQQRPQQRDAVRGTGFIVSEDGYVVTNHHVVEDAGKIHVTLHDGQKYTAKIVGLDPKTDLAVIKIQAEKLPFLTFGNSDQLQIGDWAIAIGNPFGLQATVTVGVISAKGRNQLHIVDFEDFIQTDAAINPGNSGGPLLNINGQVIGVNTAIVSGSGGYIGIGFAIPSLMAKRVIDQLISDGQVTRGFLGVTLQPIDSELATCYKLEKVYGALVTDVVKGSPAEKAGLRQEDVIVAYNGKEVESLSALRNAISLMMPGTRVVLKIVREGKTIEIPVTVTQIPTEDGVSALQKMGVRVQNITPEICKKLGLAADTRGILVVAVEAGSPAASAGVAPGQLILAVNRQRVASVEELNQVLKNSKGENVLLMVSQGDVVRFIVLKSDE
Procedure, shortened: (§5)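 Recombinant CtHtrA was tested against a six-dose inhibitor series in 50 mM Tris, 20 mM MgCl₂, pH 7.0. Plates were shaken before each of multiple reads per well. Each dose was run in triplicate, with a JO146 dose series (n=3) and DMSO controls (n=6). Relative inhibition is IC50(JO146)/IC50(compound), because IC50 varied between batches.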

Neutrophil elastase = target: T2, Neutrophil elastase (Homo sapiens, UniProt P08246); assay: Inhibition of human neutrophil elastase using methoxysuccinyl-Ala-Ala-Pro-Val-pNA as substrate incubated for 15 min
T2 sequence (P08246 whole entry): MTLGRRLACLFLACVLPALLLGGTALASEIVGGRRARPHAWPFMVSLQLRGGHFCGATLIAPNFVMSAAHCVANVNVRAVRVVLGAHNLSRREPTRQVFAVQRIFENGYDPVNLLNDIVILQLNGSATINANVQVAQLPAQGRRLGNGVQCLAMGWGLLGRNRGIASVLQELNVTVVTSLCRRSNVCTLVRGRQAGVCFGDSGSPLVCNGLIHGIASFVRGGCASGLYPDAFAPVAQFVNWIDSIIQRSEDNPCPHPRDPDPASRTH

Pseudomonas aeruginosa = assay: Antibacterial activity against Pseudomonas aeruginosa assessed as growth inhibition at 50 uM; type: functional, organism-based
Procedure, shortened: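 P. aeruginosa PAO1 was grown overnight in fluorescent broth (pH 7.0) at 37 °C with shaking, diluted 1/1000 with added MgSO₄, and given compound at 50 or 100 µM final. DMSO controls were 0.5% or 1%. OD600 and fluorescence (ex 405/em 460 nm) were read every 15 min for 24 or 48 h. Pyoverdine was quantified as area under the curve.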

[8] = target: T3, Probable periplasmic serine endoprotease DegP-like (Chlamydia trachomatis) (UniProt P18584); assay: Ratio of JO146 IC50 to test compound IC50 for inhibition of recombinant ctHtrA serine protease using Me0Coum-ENLHLPLPI1F-D as substrate pretreated for 10 minutes followed by substrate addition and measured after 30 minutes; procedure, shortened: as §5
T3 sequence (whole entry): T1 sequence (P18584 whole entry)

Staphylococcus aureus = assay: Antibacterial activity against Staphylococcus aureus assessed as growth inhibition at 50 uM; type: functional, organism-based; procedure, shortened: as §4
HEp-2 [9] = assay: Cytotoxicity against human HEp-2 cells assessed as reduction in MTS absorbance at 25 uM by MTS assay; type: cell-based; details: hep-2, 25 µM; procedure, shortened: as §2
HEp-2 [10] = assay: Cytotoxicity against human HEp-2 cells assessed as decrease in cell integrity at 100 uM by LDH assay; type: cell-based; set-up: scale not given: the % may be the effect or the level left; details: hep-2, 100 µM; procedure, shortened: as §3

Compound	Activity (Chlamydia pecorum [1])	Activity (Chlamydia pecorum [2])	Activity (HEp-2 [3])	Activity (Chlamydia trachomatis [4])	Activity (Chlamydia trachomatis [5])	Activity (HEp-2 [6])	Activity (Escherichia coli)	IC50 [7]	IC50 (Neutrophil elastase)	Activity (Pseudomonas aeruginosa)	Ratio IC50 [8]	Activity (Staphylococcus aureus)	Activity (HEp-2 [9])	Activity (HEp-2 [10])
CC(C)C(NC(=O)Cn1cccc(NC(=O)Oc2ccccc2)c1=O)P(=O)(Oc1ccccc1)Oc1ccccc1 (configuration not stated)	Active	Active	<= 25%	Active	Active									
CC(C)C(NC(=O)[C@@H]1CCCN1C(=O)[C@@H](NC(=O)OC(C)(C)C)C(C)(C)C)P(=O)(Oc1ccccc1)Oc1ccccc1 (some centres not stated)						<= 3.4%	inactive	9.3 µM	3.02 µM	inactive	1.34	inactive		
CC(C)C(NC(=O)[C@@H]1CCCN1C(=O)[C@@H](NC(=O)OCc1ccccc1)C(C)(C)C)P(=O)(Oc1ccccc1)Oc1ccccc1 (some centres not stated)			Toxic			<= 3.4%							Non-Toxic	
CCC(C)C(NC(=O)[C@@H]1CCCN1C(=O)[C@@H](NC(=O)OC(C)(C)C)C(C)(C)C)P(=O)(Oc1ccccc1)Oc1ccccc1 (some centres not stated)						<= 3.4%	inactive	10.3 µM	13.5 µM	inactive	1.22	inactive		
CC(C)C(NC(=O)[C@@H]1CCCN1C(=O)[C@@H](NC(=O)NC(C)(C)C)C(C)(C)C)P(=O)(Oc1ccccc1)Oc1ccccc1 (some centres not stated)			Toxic			<= 3.4%							Non-Toxic	
CCC(C)C(NC(=O)Cn1cccc(NC(=O)Oc2ccccc2)c1=O)P(=O)(Oc1ccccc1)Oc1ccccc1 (configuration not stated)		Active	<= 25%	Active										
CCC(C)C(NC(=O)C(C)n1cccc(NC(=O)OC(C)(C)C)c1=O)P(=O)(Oc1ccccc1)Oc1ccccc1 (configuration not stated)		Active	<= 25%	Active				128 µM						< 10%
CC(C)C(NC(=O)C(C)n1cccc(NC(=O)OC(C)(C)C)c1=O)P(=O)(Oc1ccccc1)Oc1ccccc1 (configuration not stated)	Active	Active	<= 25%	Active	Active									
CCC(C)C(NC(=O)C(C)n1cccc(NC(=O)Oc2ccccc2)c1=O)P(=O)(Oc1ccccc1)Oc1ccccc1 (configuration not stated)		Active	<= 25%	Active				19.8 µM						
CCC(C)C(NC(=O)[C@@H]1CCCN1C(=O)[C@@H](NC(=O)C(C)(C)C)C(C)(C)C)P(=O)(Oc1ccccc1)Oc1ccccc1 (some centres not stated)		Active	Toxic	Active		<= 3.4%							Non-Toxic	
CCC(C)C(NC(=O)[C@@H]1CCCN1C(=O)[C@@H](NC(=O)OCc1ccccc1)C(C)(C)C)P(=O)(Oc1ccccc1)Oc1ccccc1 (some centres not stated)	Active		Toxic		Active	<= 3.4%		24.9 µM					Non-Toxic	
CC(C)C(NC(=O)C(C)n1cccc(NC(=O)Oc2ccccc2)c1=O)P(=O)(Oc1ccccc1)Oc1ccccc1 (configuration not stated)	Active	Active	<= 25%	Active	Active			41.8 µM						
CCC(C)C(NC(=O)[C@@H]1CCCN1C(=O)[C@@H](NC(=O)NC(C)(C)C)C(C)(C)C)P(=O)(Oc1ccccc1)Oc1ccccc1 (some centres not stated)			Toxic			<= 3.4%							Non-Toxic	
CC(C)C(NC(=O)[C@@H]1CCCN1C(=O)[C@@H](NC(=O)OC(C)(C)C)C(C)C)P(=O)(Oc1ccccc1)Oc1ccccc1 (some centres not stated)		Active	<= 25%	Active		<= 3.4%	inactive	12.5 µM	1.15 µM	inactive	1	inactive		
